N-glyco inh – increase of ERlucT glycosylation luciferase signal, primary screen, N-linked glycosylation inhibitor project, D54 ERlucT cells, luminescence, set 2 | D54 ERlucT glycosylation luciferase reporter, 24 h; percent of 100 nM tunicamycin response | reporter increase, % at 12.5 µM | hit rate 0.23% among 360,000 | AID 588692, 2011;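 active = mean luciferase reporter signal, scaled so untreated is 0 and the glycosylation-blocking control 100, at or above a set limit in every replicate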;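 note: luciferase carries N-glycosylation sites so blocking glycosylation raises the light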
ALR inh – inhibitors of human ALR sulfhydryl oxidase, primary screen, biochemical, H2O2 detection, HRP-luminol luminescence, single point | FAD-linked sulfhydryl oxidase ALR (Homo sapiens), P55789 | purified ALR, DTT oxidation | hit rate 3.8% among 290,000 | AID 485317, 2010 | inhibition, % (test concentration not listed);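 active = mean replicate inhibition above about 79%, with every replicate also reaching it, limit read from the data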
Target sequence (P55789 whole entry, looked up): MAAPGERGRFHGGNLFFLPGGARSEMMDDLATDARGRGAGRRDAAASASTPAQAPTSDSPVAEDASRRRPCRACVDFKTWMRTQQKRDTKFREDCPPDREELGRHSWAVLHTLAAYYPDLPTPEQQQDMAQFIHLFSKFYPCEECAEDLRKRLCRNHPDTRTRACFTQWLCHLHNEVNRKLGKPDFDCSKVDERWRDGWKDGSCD
T cell HTS – modulators of CD8 T cell-vesicle binding, primary screen, mouse 2C CD8+ T cells, flow cytometry | 2C CD8+ T cell-vesicle binding; stronger effect = lower value | response (vesicle binding), % at 7 µM | hit rate 0.068% among 330,000 | AID 2052, 2009;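 active = response, share of CD8 T cells binding vesicles, and their 90th percentile fluorescence all below set limits, cut at about 80% in these data, passing the limit was not always enough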;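 note: values below 100% mean blocked vesicle binding to the CD8+ T cells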
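Assay system: 2C TCR transgenic mouse naive CD8+ T cells, MACS-purified | Read-out: CD8+ gate FL2 mean fluorescence as % of same-row positive control | Signal: High-throughput flow cytometry with anti-B7-1 and anti-CD8 staining | Timing: Binding step 1.5 h, 37 °C, antibody labelling 20 min, ice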
Hits are given with their value; – = inactive; · = no result given. The full list was thinned out, with hits kept by preference.

SMILES | N-glyco inh | ALR inh | T cell HTS
Cc1cccc(C(=O)OCC(=O)NN2C(=O)NC3(CCC(C)CC3)C2=O)c1O (stereo not drawn) | – | – | –
Cc1ccccc1CSc1nnc(-c2ccncc2)n1C | – | – | –
COC(=O)c1ccc(C(=O)OC)c(NC(=O)Cc2cccs2)c1 | – | · | ·
N#Cc1ccccc1NC(=S)NC(=O)c1cccnc1 | – | 95 | –
O=C(CSc1ccccn1)N1CCCC(Nc2ccc(F)c(F)c2)C1 (stereo not drawn) | – | – | –
COc1cc(-c2noc(C)c2/C=C/c2ccc(N)cc2)cc(OC)c1OC | 43 | – | –
CC(=O)Cc1nsc(NC(=O)c2cccc(F)c2)n1 | – | – | –
Fc1ccc(Br)cc1C1C=C(c2ccc(Br)cc2)Nc2ncnn21 (stereo not drawn) | – | 90 | –
CC(C)(O)C#Cc1ccc(C(=O)NC2CCCCC2)s1 | – | 97 | –
CCOC(=O)C1CCCN(C(=O)c2ccc(F)c(C)c2)CC1 (stereo not drawn) | – | · | ·
COc1cc(C=NNc2ccc(S(=O)(=O)Nc3ccccc3C(=O)O)cc2[N+](=O)[O-])ccc1O | – | 99 | –
COc1ccc(CNc2ccc3c(c2)nc(C)n3C)cc1 | – | 89 | –
CCOc1ccccc1OCC(=O)Nc1ccc2[nH]c(=O)[nH]c2c1 | – | · | –
COC(=O)c1ccc(NC(=O)c2cccc(Cl)c2)o1 | – | 93 | –
CSc1ccc(C2Nc3ccccc3-c3cc(C)nn32)cc1 (stereo not drawn) | – | – | –
O=C(c1cc(-c2ccc(O)cc2)on1)N1CCN(c2ccccc2)CC1 | – | 81 | –
COc1ccc(NC(=O)CNS(=O)(=O)c2ccc3nc(C)sc3c2)c(OC)c1 | – | 99 | –
N#Cc1c(NC(=O)CN2CCOCC2)oc(-c2ccccc2)c1-c1ccccc1 | – | 98.7 | –
COc1cccc(CNC(=O)COC(=O)c2nc(Cl)c(Cl)c(Cl)c2Cl)c1 | – | · | –
Cc1nc2ccc(S(=O)(=O)NCC(=O)N(C)Cc3ccccc3)cc2s1 | – | 99 | –
O=C(O)c1cc(S(=O)(=O)Nc2cccc(S(=O)(=O)N3CCCC3)c2)ccc1Cl | – | · | ·
CCCCCCCCN1[C@@H](CC(=O)O)c2ccc(C(F)(F)F)cc2S1(=O)=O | – | 97 | –
COc1ccc(C(=O)NCc2ccncc2)cc1S(=O)(=O)NCc1ccc(Cl)cc1 | – | · | –
COc1ccc(/C(C)=N/NC(=O)c2ccc(NS(=O)(=O)c3cccs3)cc2)cc1 | – | – | –
c1csc(-c2nc(NCC3CCCO3)c3ccccc3n2)c1 (stereo not drawn) | – | · | –
SMILES | N-glyco inh | ALR inh | T cell HTS
CCN(Cc1ccccc1)S(=O)(=O)c1ccc(S(=O)(=O)N2CCN(C)CC2)cc1 | – | · | –
COc1ccc(N2CCN(C(=O)CCCC(=O)c3ccccc3)CC2)cc1 | – | – | –
Cc1ccc2sc(N(CCCN(C)C)C(=O)CCS(=O)(=O)c3ccccc3)nc2c1C | – | 98 | –
CC1=C(C(=O)N(C(C)C)C(C)C)CC(CC(=O)NCCN2CCOCC2)C(=O)N1CCCN1CCCC1=O (stereo not drawn) | – | · | ·
COc1cc(CN2C[C@@H](CO)O[C@@H](n3cnc4c(N(C)C)ncnc43)C2)cc(OC)c1OC | – | · | ·
CC(C)Cn1c(N)c(C(=O)COC(=O)COc2cccc(C(F)(F)F)c2)c(=O)n(C)c1=O | – | – | –
Cc1ccc(OS(=O)(=O)c2c(C)nn(C)c2Cl)c(C)c1 | – | – | –
Cc1csc(NC(=O)CSc2nc(C)cs2)n1 | – | – | –
Cc1ccccc1OCC(=O)Nc1ccc(Cc2ccncc2)cc1 | – | – | –
c1csc(-c2nc3ccccn3c2NC2CCCCC2)c1 | – | 94 | –
CC1CCC(NC(=O)COC(=O)CCC(=O)c2ccc(Cl)s2)CC1 (stereo not drawn) | – | · | –
O=C(Cc1cccc2ccccc12)Nc1c(F)cccc1F | – | – | –
O=C(c1cccc(S(=O)(=O)N2CCOCC2)c1)N1CCN(S(=O)(=O)c2cccs2)CC1 | – | – | –
CC(NC(=S)Nc1ccc(S(=O)(=O)N2CCOCC2)cc1)C1CC2CCC1C2 (stereo not drawn) | – | – | –
O=C(CCS(=O)(=O)c1ccc(F)cc1)Nc1ccc(N2CCN(Cc3ccccc3)CC2)cc1 | – | – | –
O=C(NCc1cccnc1)C(=O)NCC1OCCCN1S(=O)(=O)c1cc(F)ccc1F (stereo not drawn) | – | · | ·
CC(C)c1ccc(NC(=O)c2cccnc2)cc1 | – | – | –
C=CCNC(=O)C1CCCN(S(=O)(=O)c2ccc(-n3cnnn3)cc2)C1 (stereo not drawn) | – | – | –
CC(=O)Nc1ccc(NC(=O)C(C)OC(=O)c2ccc3c(c2)OCCO3)cc1 (stereo not drawn) | – | · | –
